Data on 15 compounds can be found in ChEMBL document CHEMBL4130495, “Design, synthesis and biological evaluations of N-Hydroxy thienopyrimidine-2,4-diones as inhibitors of HIV reverse transcriptase-associated RNase H” (Eur J Med Chem, 2017).

Data set [1] has as its target Human immunodeficiency virus type 1 reverse transcriptase (Human immunodeficiency virus 1, UniProt Q72547). As to the kind of experiment: Inhibition of RNH activity of recombinant HIV1 reverse transcriptase RNase H assessed as reduction in internal cleavage of RNA strand using RNA/DNA duplex substrate HTS-1.
The target in another data set is Gag-Pol polyprotein (Human immunodeficiency virus type 1 group M subtype B (isolate HXB2)(HIV-1), UniProt P04585). As to the kind of experiment: Inhibition of polymerase activity of recombinant HIV1 reverse polymerase assessed as reduction in extension of an 18 nucleotide DNA primer using template/primer and dNTPs incubated for 30 mins. Also on record: species or system Human immunodeficiency virus 1. The procedure, abridged:
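Recombinant HIV-1 RT (20 nM) was used with 40 nM template/primer (18-nt DNA primer annealed to a 100-nt DNA template) and 10 µM dNTPs in 50 mM Tris pH 7.8, 50 mM NaCl, with 1% DMSO and increasing compound concentrations. Reactions were started with 6 mM MgCl₂, run 30 min at 37 °C, and stopped with 100 mM EDTA. IC50 is reported as mean ± SD of ≥2 independent experiments.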

The target in data set [2] is Human immunodeficiency virus type 1 integrase (Human immunodeficiency virus 1, UniProt Q7ZJM1). The experiment in a line: Inhibition of HIV1 integrase pre-incubated for 10 mins before DNA substrate addition and measured after 30 mins.
Sequence of Human immunodeficiency virus type 1 integrase (Q7ZJM1 whole entry): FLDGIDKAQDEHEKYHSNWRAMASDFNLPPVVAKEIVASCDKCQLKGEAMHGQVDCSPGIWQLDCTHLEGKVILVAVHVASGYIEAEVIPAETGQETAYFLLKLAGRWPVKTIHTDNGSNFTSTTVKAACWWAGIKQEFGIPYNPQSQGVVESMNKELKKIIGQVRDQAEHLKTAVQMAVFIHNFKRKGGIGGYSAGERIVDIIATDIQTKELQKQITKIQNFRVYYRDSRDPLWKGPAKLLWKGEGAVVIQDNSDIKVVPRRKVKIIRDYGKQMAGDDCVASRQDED
Data set [3] deals with Human immunodeficiency virus 1. As to the kind of experiment: Antiviral activity against HIV1 infected in human P4R5 cells assessed as reduction in viral infection preincubated with cells for 24 hrs followed by viral infection measured after 48 hrs by fluorescence based beta-galactosidase reporter gene based MAGI assay. The class given is functional, organism-based.
A further data set relates to P4R5. The experiment in a line: Cytotoxicity in human P4R5 cells assessed as reduction in cell viability by MTS assay.

The structures appear in SMILES notation. pEC50, pIC50: −log10 of the molar value.

Consider `O=c1[nH]c2cc(-c3ccccc3)sc2c(=O)n1O`, for which the pIC50 in data set [1] is 7.00; on Gag-Pol polyprotein, less than 5.00; in data set [2] it was 5.35. The pEC50 in data set [3] is 4.96. The CC50 in the data set on P4R5 (P4R5) was 28 µM.

For the compound `Cc1csc2[nH]c(=O)n(O)c(=O)c12`, the figures for the negative-log IC50 (pIC50) (in data set [1]; on Gag-Pol polyprotein; in data set [2]) were 7.00, less than 5.00 and 4.92, respectively. For the same compound, in data set [3], the pEC50 is less than 4.70. For the same compound, the CC50 in the data set on P4R5 (P4R5) was 81 µM.

Take `O=c1[nH]c2sccc2c(=O)n1O`: the figures for the pIC50 (in data set [1]; on Gag-Pol polyprotein; in data set [2]) were 6.70, less than 5.00 and 4.46, respectively. Also, the pEC50 in data set [3] is 4.74. Besides, the CC50 with P4R5 (P4R5) turned out to be 54 µM.

On to `O=c1[nH]c2cc(-c3ccccc3)ccc2c(=O)n1O`, for which the results for the pIC50 (in data set [1]; at Gag-Pol polyprotein; in data set [2]) were 6.70, less than 5.00 and 4.96, respectively. Further, in data set [3], the pEC50 was 5.42. Moreover, the CC50 with P4R5 (P4R5) turned out to be 6 µM.

`O=c1[nH]c2sc(-c3ccccc3)cc2c(=O)n1O`: the pIC50 was 7.08 in data set [1], less than 5.00 on Gag-Pol polyprotein and 5.66 in data set [2]. Further, in data set [3], the negative-log EC50 (pEC50) was less than 4.70. Also, the CC50 with P4R5 (P4R5 cells) is greater than 100 µM.

Turning to `O=c1[nH]c2cc(-c3ccc(Cl)cc3)sc2c(=O)n1O`, the figures for the negative logarithm of the IC50 (pIC50) (in data set [1]; on Gag-Pol polyprotein; in data set [2]) were 7.15, less than 5.00 and 4.64, respectively. Besides, the pEC50 in data set [3] was less than 4.70. Besides, the CC50 with P4R5 (P4R5 cells) is greater than 100 µM.

On to `O=c1[nH]c2scc(-c3ccc(Cl)cc3)c2c(=O)n1O`, for which the pIC50 in data set [1] was 7.40; at Gag-Pol polyprotein, less than 5.00; in data set [2] it was 5.68. Further, in data set [3], the pEC50 is 5.13. The CC50 in the data set with P4R5 (P4R5 cells) was greater than 100 µM.

Take `O=c1[nH]c2cc(-c3ccc(Cl)cc3)ccc2c(=O)n1O`: the negative-log IC50 (pIC50) in data set [1] was 6.70; on Gag-Pol polyprotein, less than 5.00. In addition, the pEC50 in data set [3] is 5.35. Moreover, in the data set with P4R5 (P4R5), the CC50 turned out to be 9.9 µM.

Consider `O=c1[nH]c2cc(-c3ccc(F)cc3)sc2c(=O)n1O`, for which the pIC50 in data set [1] is 6.70; on Gag-Pol polyprotein it was less than 5.00; in data set [2] it was 4.77. In addition, the negative logarithm of the EC50 (pEC50) in data set [3] is less than 4.70. The CC50 with P4R5 (P4R5 cells) was greater than 100 µM.

For `O=C1Cc2cc(-c3ccccc3)ccc2C(=O)N1O`, the pIC50 in data set [1] was 5.89; at Gag-Pol polyprotein it was less than 5.00; in data set [2], 5.70. Besides, the pEC50 in data set [3] is 4.80. In addition, the CC50 in the data set with P4R5 (P4R5) came out at 19 µM.

For the compound `O=c1[nH]c2c(c(=O)n1O)CN(Cc1ccccc1)CC2`, the results for the pIC50 (at Gag-Pol polyprotein; in data set [2]) were less than 5.00 and less than 4.00, respectively.

With `O=c1[nH]c2sc(Cc3ccccc3)cc2c(=O)n1O`, the pIC50 in data set [1] is 7.37; on Gag-Pol polyprotein, less than 5.00; in data set [2], 5.30. In addition, the pEC50 in data set [3] is less than 4.70. In addition, the CC50 in the data set with P4R5 (P4R5 cells) was greater than 100 µM.

`Cc1c(C(=O)O)sc2[nH]c(=O)n(O)c(=O)c12`: the results for the pIC50 (in data set [1]; on Gag-Pol polyprotein; in data set [2]) were 7.00, less than 5.00 and 5.10, respectively. The pEC50 in data set [3] was less than 4.70. Also, the 50% cytotoxic concentration (CC50) in the data set with P4R5 (P4R5 cells) is greater than 100 µM.

As for `Cc1sc2[nH]c(=O)n(O)c(=O)c2c1C`, the pIC50 in data set [1] is 7.00; on Gag-Pol polyprotein it was less than 5.00; in data set [2], 5.08. For the same compound, the pEC50 in data set [3] is 5.05. In addition, in the data set with P4R5 (P4R5), the cytotoxic concentration (CC50) is 62 µM.

In the case of `O=c1[nH]c2scc(-c3ccccc3)c2c(=O)n1O`, the pIC50 in data set [1] is 7.00; at Gag-Pol polyprotein, less than 5.00; in data set [2] it was 5.89. In addition, the pEC50 in data set [3] is 4.85. Besides, in the data set on P4R5 (P4R5 cells), the CC50 is greater than 100 µM.
